Values after ≈ are worked out from the molar mass of the structure shown.
Key:
HeLa = assay: Cytotoxicity against human HeLa cells assessed as cell survival after 72 hrs by MTT assay; assay type: functional, cell-based
In short: (§1)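 Cells seeded (HeLa 2000, MDA-MB-453 3000, others 5000 per well), treated 24 h later (K562 after 2 h). Five double-diluted final concentrations, 200–12.5 μM, from 10 mM DMSO stocks, in RPMI-1640 with 10% FBS, pH 7.2, 72 h. MTT 4 h at 37 °C, SDS added, A570 read next day. Survival relative to medium control; IC50 from survival curves; triplicate; cisplatin positive control.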

A549 = assay: Cytotoxicity against human A549 cells assessed as cell survival after 72 hrs by MTT assay; assay type: functional, cell-based; settings: A549, 72 h; in short: as §1
[1] = Cytotoxicity against human Fem-X cells assessed as cell survival after 72 hrs by MTT assay; assay type: functional, cell-based; in short: as §1
K562 = assay: Cytotoxicity against human K562 cells assessed as cell survival after 72 hrs by MTT assay; assay type: functional, cell-based; settings: K562, 72 h; in short: as §1
MDA-MB-453 = assay: Cytotoxicity against human MDA-MB-453 cells assessed as cell survival after 72 hrs by MTT assay; assay type: functional, cell-based; settings: MDA-MB-453, 72 h; in short: as §1
MRC5 = assay: Cytotoxicity against human MRC5 cells assessed as cell survival after 72 hrs by MTT assay; assay type: cell-based; settings: MRC5, 72 h; in short: as §1
Staphylococcus aureus = assay: Antibacterial activity against Staphylococcus aureus ATCC 6538 after 24 hrs by microbroth double dilution method; assay type: functional; settings: ATCC 6538, 24 h
In short: (§2)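 Microbroth double dilution in Mueller Hinton broth; compound stock 10 mg/mL in DMSO serially halved across rows. Wells inoculated with 10 μL culture at 10^6 cells/mL, incubated 37 °C for 24 h. Amikacin row as positive control, DMSO row as negative control. MIC taken as lowest concentration inhibiting bacterial growth.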

Kocuria rhizophila = assay: Antibacterial activity against Kocuria rhizophila ATCC 9341 after 24 hrs by microbroth double dilution method; assay type: functional; settings: ATCC 9341, 24 h; in short: as §2
Bacillus subtilis = assay: Antibacterial activity against Bacillus subtilis ATCC 6633 after 24 hrs by microbroth double dilution method; assay type: functional; settings: ATCC 6633, 24 h; in short: as §2
Micrococcus luteus = assay: Antibacterial activity against Micrococcus luteus ATCC 4698 after 24 hrs by microbroth double dilution method; assay type: functional; settings: ATCC 4698, 24 h; in short: as §2
Micrococcus flavus = assay: Antibacterial activity against Micrococcus flavus ATCC 10240 after 24 hrs by microbroth double dilution method; assay type: functional; settings: ATCC 10240, 24 h; in short: as §2
Clostridium sporogenes = assay: Antibacterial activity against Clostridium sporogenes ATCC 19404 after 24 hrs by microbroth double dilution method; assay type: functional; settings: ATCC 19404, 24 h; in short: as §2
Escherichia coli = assay: Antibacterial activity against Escherichia coli ATCC 25922 after 24 hrs by microbroth double dilution method; assay type: functional; settings: ATCC 25922, 24 h; in short: as §2
Proteus hauseri = assay: Antibacterial activity against Proteus hauseri ATCC 13315 after 24 hrs by microbroth double dilution method; assay type: functional; settings: ATCC 13315, 24 h; in short: as §2
Salmonella enterica = assay: Antibacterial activity against Salmonella enterica ATCC 13076 after 24 hrs by microbroth double dilution method; assay type: functional; settings: ATCC 13076, 24 h; in short: as §2
Pseudomonas aeruginosa = assay: Antibacterial activity against Pseudomonas aeruginosa ATCC 9027 after 24 hrs by microbroth double dilution method; assay type: functional; settings: ATCC 9027, 24 h; in short: as §2
Candida albicans = assay: Antifungal activity against Candida albicans ATCC 10231 after 24 hrs by microbroth double dilution method; assay type: functional
Saccharomyces cerevisiae = assay: Antifungal activity against Saccharomyces cerevisiae ATCC 9763 after 24 hrs by microbroth double dilution method; assay type: functional
Aspergillus brasiliensis = assay: Antifungal activity against Aspergillus brasiliensis ATCC 16404 after 24 hrs by microbroth double dilution method; assay type: functional
Artemia salina = assay: Cytotoxicity in Brine shrimp assessed as nauplii mortality after 24 hrs; assay type: organism-based; settings: in vivo
In short: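 Artemia salina eggs hatched in aerated tap water with dried yeast at 18–20 °C under illumination for 48 h, and freshly hatched nauplii were used. Compounds in DMSO (0.01–1 mg) were added to 950 µL artificial seawater containing 10–20 nauplii, with 5% final DMSO. After 24 h under illumination at room temperature, dead and surviving nauplii were counted and statistically analysed.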

Row | Compound | IC50 (HeLa) | IC50 (A549) | IC50 [1] | IC50 (K562) | IC50 (MDA-MB-453) | IC50 (MRC5) | MIC (Staphylococcus aureus) | MIC (Kocuria rhizophila) | MIC (Bacillus subtilis) | MIC (Micrococcus luteus) | MIC (Micrococcus flavus) | MIC (Clostridium sporogenes) | MIC (Escherichia coli) | MIC (Proteus hauseri) | MIC (Salmonella enterica) | MIC (Pseudomonas aeruginosa) | MIC (Candida albicans; ATCC 10231, 24 h) | MIC (Saccharomyces cerevisiae; ATCC 9763, 24 h) | MIC (Aspergillus brasiliensis; ATCC 16404, 24 h) | LC50 (Artemia salina) | further results
1 | CC(C)(C)C1=CC(=O)C=C(N[C@@H](Cc2c[nH]c3ccccc23)C(=O)O)C1=O | 106 µM | 198 µM | 34.7 µM | 25 µM | 120 µM | > 200 µM | 855 µM (≈ 313 µg/mL) | 1710 µM (≈ 626 µg/mL) | 1710 µM (≈ 626 µg/mL) | 1710 µM (≈ 626 µg/mL) | 1710 µM (≈ 626 µg/mL) | 1710 µM (≈ 626 µg/mL) | 1710 µM (≈ 626 µg/mL) | 1710 µM (≈ 626 µg/mL) | 1710 µM (≈ 626 µg/mL) | 1710 µM (≈ 626 µg/mL) | 213 µM (≈ 78.1 µg/mL) | 213 µM (≈ 78.1 µg/mL) | 1410 µM (≈ 516 µg/mL) | – | –
2 | CC(C)(C)C1=CC(=O)C=C(NCC(=O)O)C1=O | 132 µM | > 200 µM | 34.3 µM | 85 µM | 171 µM | > 200 µM | 662 µM (≈ 157 µg/mL) | 2640 µM (≈ 626 µg/mL) | 1320 µM (≈ 313 µg/mL) | 662 µM (≈ 157 µg/mL) | 2640 µM (≈ 626 µg/mL) | 2640 µM (≈ 626 µg/mL) | 662 µM (≈ 157 µg/mL) | 2640 µM (≈ 626 µg/mL) | 2640 µM (≈ 626 µg/mL) | 662 µM (≈ 157 µg/mL) | 662 µM (≈ 157 µg/mL) | 662 µM (≈ 157 µg/mL) | 2640 µM (≈ 626 µg/mL) | 197.4 ppm | –
3 | CC(C)(C)C1=CC(=O)C=C(NCCC(=O)O)C1=O | 47.1 µM | 171 µM | 28.4 µM | 67 µM | 94.1 µM | > 200 µM | 625 µM (≈ 157 µg/mL) | 2490 µM (≈ 625 µg/mL) | 2490 µM (≈ 625 µg/mL) | 1250 µM (≈ 313 µg/mL) | 2490 µM (≈ 625 µg/mL) | 1250 µM (≈ 313 µg/mL) | 1250 µM (≈ 313 µg/mL) | 2490 µM (≈ 625 µg/mL) | 2490 µM (≈ 625 µg/mL) | 2490 µM (≈ 625 µg/mL) | 626 µM (≈ 157 µg/mL) | 311 µM (≈ 78.1 µg/mL) | 2490 µM (≈ 626 µg/mL) | 833.2 ppm | –
4 | CSCC[C@H](NC1=CC(=O)C=C(C(C)(C)C)C1=O)C(=O)O | 77.4 µM | > 200 µM | 34.8 µM | 88.5 µM | 151 µM | > 200 µM | 1010 µM (≈ 313 µg/mL) | 2010 µM (≈ 626 µg/mL) | 2010 µM (≈ 626 µg/mL) | 505 µM (≈ 157 µg/mL) | 2010 µM (≈ 626 µg/mL) | 2010 µM (≈ 626 µg/mL) | 1010 µM (≈ 313 µg/mL) | 2010 µM (≈ 626 µg/mL) | 2010 µM (≈ 626 µg/mL) | 2010 µM (≈ 626 µg/mL) | 505 µM (≈ 157 µg/mL) | 505 µM (≈ 157 µg/mL) | 2010 µM (≈ 626 µg/mL) | 360.2 ppm | –
5 | NCC[C@H](O)C(=O)N[C@@H]1C[C@H](N)[C@@H](O[C@H]2O[C@H](CN)[C@@H](O)[C@H](O)[C@H]2O)[C@H](O)[C@H]1O[C@H]1O[C@H](CO)[C@@H](O)[C@H](N)[C@H]1O [AMIKACIN] | – | – | – | – | – | – | 18.8 µM (≈ 11 µg/mL) | 3.42 µM (≈ 2 µg/mL) | 71.7 µM (≈ 42 µg/mL) | 13.7 µM (≈ 7.99 µg/mL) | 3.42 µM (≈ 2 µg/mL) | 25.6 µM (≈ 15 µg/mL) | 8.54 µM (≈ 5 µg/mL) | 11.9 µM (≈ 7 µg/mL) | 13.7 µM (≈ 8 µg/mL) | 85.4 µM (≈ 50 µg/mL) | – | – | – | – | –
6 | NYSTATIN | – | – | – | – | – | – | – | – | – | – | – | – | – | – | – | – | – | – | – | – | MIC (Candida albicans): 2700 µM; MIC (Saccharomyces cerevisiae): 1350 µM; MIC (Aspergillus brasiliensis): 1350 µM
7 | CC1=CCC[C@H]2[C@](C)(CC3=CC(=O)C=C(N[C@@H](Cc4c[nH]c5ccccc45)C(=O)O)C3=O)[C@@H](C)CC[C@]12C | 16.2 µM | 39.6 µM | 14.8 µM | 16.1 µM | 22.9 µM | 157 µM | 19.1 µM (≈ 9.81 µg/mL) | 305 µM (≈ 157 µg/mL) | 37.9 µM (≈ 19.5 µg/mL) | 19.1 µM (≈ 9.81 µg/mL) | 37.9 µM (≈ 19.5 µg/mL) | 37.9 µM (≈ 19.5 µg/mL) | 19.1 µM (≈ 9.81 µg/mL) | 37.9 µM (≈ 19.5 µg/mL) | 19.1 µM (≈ 9.81 µg/mL) | 37.9 µM (≈ 19.5 µg/mL) | 305 µM (≈ 157 µg/mL) | < 2.39 µM | 1220 µM (≈ 626 µg/mL) | – | –

From ChEMBL document CHEMBL3627646, “Synthesis and biological activity of amino acid derivatives of avarone and its model compound” (Bioorg Med Chem, 2015)
